Test [1] is described as follows: Cytotoxicity against human HL60/MX2 cells. In kind it is functional, cell-based.
Test [2] addresses DNA topoisomerase 2-alpha (Homo sapiens) (UniProt P11388). The experiment in a line: Inhibition of human topoisomerase 2-mediated relaxation of supercoiled PUC19 DNA at 20 to 50 uM uM after 20 mins using ethidium bromide staining by agarose gel electrophoresis. In short, it runs like this: (§1)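 Native supercoiled pUC19 plasmid (350 ng) incubated with 4 units human topoisomerase II, with or without compound at several concentrations; etoposide run as reference. Relaxation/cleavage products separated by gel electrophoresis and scored for supercoiled, relaxed and broken DNA forms.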

The next test relates to HL-60. The experiment in a line: Cytotoxicity against human HL60 cells. The class given is functional, cell-based.
In a further test the test system is Calf thymus DNA. The test can be described thus: Binding affinity to calf thymus DNA assessed as change in melting temperature. The class given is nucleic-acid assay. To be noted: Bos taurus.
Test [3] has as its target DNA topoisomerase 2-alpha (Homo sapiens) (UniProt P11388). The test can be described thus: Inhibition of human topoisomerase 2-mediated relaxation of supercoiled PUC19 DNA at 1 to 100 uM uM after 20 mins using ethidium bromide staining by agarose gel electrophoresis. In short, it runs like this: as §1

Activity calls are given as the source filed them. No cut-off for these calls is given here.

From ChEMBL document CHEMBL1287657, “Synthesis and biological activities of new furo[3,4-b]carbazoles: potential topoisomerase II inhibitors” (Eur J Med Chem, 2010) come the findings set out here.

DNA topoisomerase 2-alpha (Homo sapiens), sequence (P11388 whole entry): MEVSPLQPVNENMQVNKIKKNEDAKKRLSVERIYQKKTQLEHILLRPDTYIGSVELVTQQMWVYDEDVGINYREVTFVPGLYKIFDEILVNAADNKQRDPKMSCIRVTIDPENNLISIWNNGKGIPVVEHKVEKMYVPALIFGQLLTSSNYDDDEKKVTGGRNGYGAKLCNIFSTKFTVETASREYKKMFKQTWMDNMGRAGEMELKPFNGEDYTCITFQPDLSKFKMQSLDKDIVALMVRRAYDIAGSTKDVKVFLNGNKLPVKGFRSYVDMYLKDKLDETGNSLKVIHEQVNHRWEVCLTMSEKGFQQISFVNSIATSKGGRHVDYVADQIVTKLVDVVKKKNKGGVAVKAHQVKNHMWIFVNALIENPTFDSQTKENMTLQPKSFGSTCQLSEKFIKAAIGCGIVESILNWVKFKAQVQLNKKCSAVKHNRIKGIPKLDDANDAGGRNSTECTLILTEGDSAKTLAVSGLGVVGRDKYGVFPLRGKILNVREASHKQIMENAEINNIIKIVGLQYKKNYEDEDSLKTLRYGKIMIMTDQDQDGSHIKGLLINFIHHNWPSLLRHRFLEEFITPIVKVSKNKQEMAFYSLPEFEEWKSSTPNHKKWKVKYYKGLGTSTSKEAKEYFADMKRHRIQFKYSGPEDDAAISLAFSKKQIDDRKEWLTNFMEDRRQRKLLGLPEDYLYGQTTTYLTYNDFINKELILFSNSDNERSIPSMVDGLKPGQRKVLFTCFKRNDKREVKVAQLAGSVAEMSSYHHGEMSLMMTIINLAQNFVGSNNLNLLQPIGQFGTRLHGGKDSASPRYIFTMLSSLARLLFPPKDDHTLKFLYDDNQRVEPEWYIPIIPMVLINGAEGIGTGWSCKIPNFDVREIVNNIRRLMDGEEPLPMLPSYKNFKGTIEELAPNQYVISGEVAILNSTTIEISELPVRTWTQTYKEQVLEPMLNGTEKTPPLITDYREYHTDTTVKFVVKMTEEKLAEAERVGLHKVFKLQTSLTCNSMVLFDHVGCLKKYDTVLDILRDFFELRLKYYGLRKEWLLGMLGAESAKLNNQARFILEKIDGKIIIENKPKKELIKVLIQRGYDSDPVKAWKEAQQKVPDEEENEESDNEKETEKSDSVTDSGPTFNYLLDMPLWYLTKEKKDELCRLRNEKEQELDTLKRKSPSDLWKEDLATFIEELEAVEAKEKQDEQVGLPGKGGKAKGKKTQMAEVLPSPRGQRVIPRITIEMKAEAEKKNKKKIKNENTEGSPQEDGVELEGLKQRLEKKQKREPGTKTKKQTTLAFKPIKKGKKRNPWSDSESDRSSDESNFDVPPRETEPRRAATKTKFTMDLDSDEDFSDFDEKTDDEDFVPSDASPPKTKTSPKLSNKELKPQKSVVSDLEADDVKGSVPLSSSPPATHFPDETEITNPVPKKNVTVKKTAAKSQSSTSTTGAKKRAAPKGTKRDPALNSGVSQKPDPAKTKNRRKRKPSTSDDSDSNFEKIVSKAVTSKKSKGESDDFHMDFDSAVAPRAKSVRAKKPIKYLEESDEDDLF

The IC50 is the point on the concentration scale where inhibition reaches its midpoint. In the case of `COc1cc(-c2c3c(cc4c2[nH]c2ccccc24)COC3=O)cc(O)c1O`, the values for the 50% inhibitory concentration (IC50) (in test [1]; in the test on HL-60) were 170 nM and 150 nM, respectively. In addition, the inhibition result in test [2] and in test [3] was “Active” in each case. The outcome in the test with Calf thymus DNA was inactive.
Consider `COc1cc(OC)cc(-c2c3c(cc4c2[nH]c2ccccc24)COC3=O)c1`, for which the inhibition result in test [2] was “inactive”.
For the compound `COc1ccc(-c2c3c(cc4c2[nH]c2ccccc24)COC3=O)cc1OC`, the inhibition entry in test [2] was “inactive”. The result in the test with Calf thymus DNA was inactive.
Take `O=C1OCc2cc3c([nH]c4ccccc43)c(-c3ccc4c(c3)OCO4)c21`: the inhibition entry in test [2] was “inactive”.
Turning to `COc1cc([C@@H]2c3cc4c(cc3[C@@H](O[C@@H]3O[C@@H]5CO[C@@H](C)O[C@H]5[C@H](O)[C@H]3O)[C@H]3COC(=O)[C@H]23)OCO4)cc(OC)c1O`, the inhibition result in test [2] was “Active”.
Turning to `COc1cc(-c2c3c(cc4c2[nH]c2ccccc24)COC3=O)cc(OC)c1OC`, the inhibition result in test [2] was “inactive”.
Still for that read-out and setting: the same measure for `COc1ccc(-c2c3c(cc4c2[nH]c2ccccc24)COC3=O)cc1`: “inactive”.
